This is an account of results in ChEMBL document CHEMBL1773017, “The identification of 4,7-disubstituted naphthoic acid derivatives as UDP-competitive antagonists of P2Y14” (Bioorg Med Chem Lett, 2011).

For data set [1], the target named is T1, P2Y purinoceptor 14 (Mus musculus, UniProt Q9ESG6).
T1 sequence (Q9ESG6 whole entry): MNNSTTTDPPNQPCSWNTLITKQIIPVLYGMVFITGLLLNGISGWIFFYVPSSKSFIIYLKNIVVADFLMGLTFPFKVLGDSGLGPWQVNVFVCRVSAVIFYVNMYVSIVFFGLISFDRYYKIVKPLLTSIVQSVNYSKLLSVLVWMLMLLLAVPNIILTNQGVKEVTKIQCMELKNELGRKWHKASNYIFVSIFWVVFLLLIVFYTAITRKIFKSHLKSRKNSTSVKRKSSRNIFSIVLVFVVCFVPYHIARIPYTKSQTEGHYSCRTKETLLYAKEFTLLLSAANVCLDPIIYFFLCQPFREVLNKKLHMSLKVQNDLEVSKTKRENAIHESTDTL
Nature of the data set: Antagonist activity at mouse P2Y14 receptor expressed in HEK293 cells assessed as calcium flux by FLIPR assay. In kind it is functional, cell-based.

Data set [2] is described as follows: Antagonist activity at chimpanzee P2Y14 receptor expressed in HEK293 cells assessed as calcium flux by FLIPR assay. Particulars: Pan troglodytes. In kind it is functional, cell-based. For orientation: Calcium assays in cells follow changes in intracellular calcium, usually with a dye or a luminescent sensor.
Data set [3] can be described thus: Displacement of [3H]-UDP from chimpanzee P2Y14 receptor expressed in HEK293 cells. In kind it is cell-based, Pan troglodytes. In general terms: Loss of bound radioactivity is the signal in a displacement assay; it reports binding, not function.
The nature of data set [4]: Metabolic stability in C57BL/6 mouse Hepatocyte assessed as parent compound remaining at 20 uM after 2 hrs. Particulars: hepatocytes, read-out: Stability. Type of data set: ADME, cell-based. Summed up: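 Hepatocytes were isolated from mouse liver by two-step perfusion with 50 U/mL collagenase. Compound was incubated with the hepatocytes for 2 h, and metabolic stability was read out as the percentage of parent drug remaining.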

The nature of data set [5]: Oral bioavailability in C57BL/6 mouse at 50 mg/kg, po administered in 5% Tween-80. Type of data set: ADME, organism-based. The settings on record: in vivo. Summed up: (§1)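 C57BL/6 mice were dosed orally at 50 mg/kg (one analog at 25 mg/kg) in 5% Tween-80. They were also dosed intravenously at 2 mg/kg in 60% PEG-200. Oral bioavailability, half-life and intrinsic clearance come from these dosings.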

The subject of data set [6] is Mus musculus. Nature of the data set: Intrinsic clearance in C57BL/6 mouse at 2 mg/kg, iv administered in 60% PEG-200. In kind it is ADME, organism-based. Details: dose 2 mg/kg, route intravenous. The settings on record: in vivo. The method, boiled down:
as §1

Data set [7] is described as follows: Half life in C57BL/6 mouse at 50 mg/kg, po and 2 mg/kg, iv. Type of data set: ADME, organism-based. The settings on record: in vivo. The method, boiled down: as §1
The nature of data set [8]: Cmax in C57BL/6 mouse at 50 mg/kg, po administered in 5% Tween-80. Type of data set: ADME, organism-based. On the set-up: dose 50 mg/kg, route oral. Particulars: in vivo. Summed up: as §1
Data set [9] has as its system Mus musculus. Nature of the data set: Drug metabolism in Mrp2 (-/-) mouse assessed as (2S,3S,4S,5R,6S)-6-(7-(4-fluoro-2,6-dimethylbenzyloxy)-4-(thiophen-3-yl)-2-naphthoyloxy)-3,4,5-trihydroxytetrahydro-2H-pyran-2-carboxylic acid recovery in bile at 2 mg/kg, po up to 24 hrs. The settings on record: in vivo.
Data set [10] can be described thus: Oral bioavailability in C57BL/6 mouse at 25 mg/kg, po administered in 5% Tween-80. The settings on record: in vivo. Type of data set: ADME, organism-based. Summed up: as §1
A short description of data set [11]: Cmax in C57BL/6 mouse at 25 mg/kg, po administered in 5% Tween-80. Type of data set: ADME, organism-based. Details: dose 25 mg/kg, route oral. The settings on record: in vivo. Summed up: as §1

In the case of `O=C(O)c1cc(-c2ccccc2)c2ccc(OCc3ccccc3)cc2c1`, the IC50 in [1] and in data set [2] was 3500 nM each time. In addition, in data set [3], affinity was put at a Ki of 160 nM.

Consider `COc1ccc2c(-c3ccccc3)cc(C(=O)O)cc2c1`, for which, in data set [3], the inhibitory constant (Ki) (usually a dissociation constant, usually derived from enzyme kinetics or from competition with a known ligand) was 4000 nM.

Consider `O=C(O)c1cc(-c2ccccc2)c2ccc(Oc3ccccc3)cc2c1`, for which the IC50 (usually the concentration needed to halve the response being measured) in [1] is 4900 nM; in data set [2] it was 4100 nM. In addition, the affinity in data set [3], expressed as Ki, was 1500 nM.

With `O=C(O)c1ccc(COc2ccc3c(-c4ccccc4)cc(C(=O)O)cc3c2)cc1`, the IC50 was over 13000 nM in data set [1] and over 40000 nM in data set [2].

`O=C(O)c1cc(-c2ccccc2)c2ccc(OCc3c(Cl)cccc3Cl)cc2c1`: the values for the IC50 in data set [1] and in data set [2] were 190 nM and 91 nM, respectively. In [3], this compound gave a Ki of 29 nM.

Regarding `Cc1cccc(C)c1COc1ccc2c(-c3ccccc3)cc(C(=O)O)cc2c1`, the IC50 turned out to be 110 nM in data set [1] and 41 nM in data set [2]. For the same compound, in [3], affinity was put at a Ki of 42 nM.

For the compound `Cc1cccc(C)c1OCc1ccc2c(-c3ccccc3)cc(C(=O)O)cc2c1`, the IC50 in data set [1] was determined as 2100 nM; in data set [2], 1500 nM. Further, the affinity in data set [3] corresponds to a Ki of 340 nM.

In the case of `Cc1cccc(C)c1COc1ccc2ccc(C(=O)O)cc2c1`, the 50% inhibitory concentration (IC50) in data set [1] is 13000 nM; in data set [2], 6500 nM.

Turning to `Cc1cccc(C)c1COc1ccc2c(OCc3ccccc3)cc(C(=O)O)cc2c1`, the figures for the IC50 in data set [1] and in data set [2] were 110 nM and 89 nM, respectively. This compound displayed a Ki in data set [3] of 21 nM.

With `Cc1cccc(C)c1COc1ccc2c(-c3ccsc3)cc(C(=O)O)cc2c1`, the IC50 in [1] stood at 26 nM; in data set [2] it was 6 nM. This compound yielded a Ki in [3] of 16 nM.

Turning to `Cc1cc(F)cc(C)c1COc1ccc2c(-c3ccsc3)cc(C(=O)O)cc2c1`, the IC50 came out at 14 nM in data set [1] and 4 nM in data set [2]. The same compound yielded a Ki in data set [3] of 14 nM. Further, in data set [4], the remaining at 2 h, 20 µM was determined as 8%. Besides, in data set [5], the bioavailability was 12%. The CL in [6] came out at 7.1 mL/min/kg. In data set [7], the half-life (in general, how long it takes for the measured level to halve) is 162 min. Further, the peak level in data set [8] (Cmax) was 23 µM. In data set [9], the Activity is over 99%.

For `O=C(O)c1cc(-c2ccsc2)c2ccc(-c3ccc(OC(F)(F)F)cc3)cc2c1`, the IC50 in data set [1] turned out to be 54 nM; in data set [2] it was 14 nM. This compound had a Ki in [3] of 29 nM. In data set [4], the remaining at 2 h, 20 µM turned out to be 62%. Further, the bioavailability in [10] is 92%. The same compound showed a CL in data set [6] of 18 mL/min/kg. This compound had a half-life in [7] of 66 min. Also, the maximum concentration (Cmax) (as a rule, the peak of the concentration-time curve) in [11] was 18 µM.

For the compound `O=C(O)c1cc2cc(-c3ccc(OC(F)(F)F)cc3)ccc2c(-c2ccsc2)c1F`, the IC50 worked out at 380 nM in data set [1] and 110 nM in data set [2]. In data set [3], this compound had a Ki of 110 nM. In addition, in [4], the remaining at 2 h, 20 µM was determined as 85%. Further, in data set [5], the bioavailability was found to be 129%. This compound yielded a CL in data set [6] of 3.3 mL/min/kg. In addition, the half-life in [7] is 258 min. Also, the Cmax in [8] was found to be 89 µM.

Consider `O=C(O)c1cc2cc(-c3ccc(OC(F)(F)F)cc3)ccc2c(-c2ccsc2)c1O`, for which the figures for the IC50 in data set [1] and in data set [2] were 1300 nM and 490 nM, respectively. In addition, the Ki in [3] was determined as 170 nM. In addition, in data set [4], the remaining at 2 h, 20 µM worked out at 93%. This compound also registered a CL in data set [6] of 7.6 mL/min/kg. The compound further showed a half-life in data set [7] of 780 min. Also, the Cmax in data set [8] was 34 µM.

Turning to `O=C(O)c1cc(-c2cscc2C(O)(C(F)(F)F)C(F)(F)F)c2ccc(-c3ccc(OC(F)(F)F)cc3)cc2c1`, the IC50 was determined as 350 nM in [1] and 91 nM in data set [2]. The affinity in [3] corresponds to a Ki of 54 nM. Further, the remaining at 2 h, 20 µM in [4] is 91%. For the same compound, in [5], the bioavailability amounted to 45%. This compound had a CL in [6] of 1.9 mL/min/kg. For the same compound, in data set [7], the half-life is 246 min. Further, in [8], the highest level (Cmax) was 37 µM.

As for `CS(=O)(=O)c1cscc1-c1cc(C(=O)O)cc2cc(-c3ccc(OC(F)(F)F)cc3)ccc12`, in data set [2], the IC50 came to 86 nM. In data set [3], this compound registered a Ki of 32 nM. In [4], the remaining at 2 h, 20 µM stood at 16%. In addition, in data set [5], the bioavailability came to 4%. For the same compound, in [6], the CL was 3.7 mL/min/kg. Further, the half-life in [7] was 192 min. This compound came in with a Cmax in [8] of 16 µM.

Consider `CS(=O)(=O)c1ccc(-c2cc(C(=O)O)cc3cc(-c4ccc(C(F)(F)F)cc4)ccc23)cc1`, for which the IC50 in data set [1] turned out to be 20 nM; in [2], 7 nM. Besides, the Ki in [3] came out at 7 nM.

On to `O=C(O)c1cc(-c2ccc(C(O)C(F)(F)F)cc2)c2ccc(-c3ccc(C(F)(F)F)cc3)cc2c1` (stereo not drawn), for which the IC50 in [1] was found to be 13 nM; in data set [2], 5 nM. The compound further displayed a Ki in data set [3] of 14 nM.

Consider `O=C(O)c1cc(-c2ccc([C@@H](O)C(F)(F)F)cc2)c2ccc(-c3ccc(C(F)(F)F)cc3)cc2c1`, for which the IC50 in [1] turned out to be 4 nM; in [2], 1 nM. In data set [3], this compound had a Ki of 10 nM.

Consider `O=C(O)c1cc(-c2ccc([C@H](O)C(F)(F)F)cc2)c2ccc(-c3ccc(C(F)(F)F)cc3)cc2c1`, for which the figures for the IC50 in data set [1] and in [2] were 51 nM and 11 nM, respectively. In data set [3], this compound showed a Ki of 21 nM.

In the case of `O=C(O)c1cc(-c2ccc([C@@H](O)C(F)F)cc2)c2ccc(-c3ccc(C(F)(F)F)cc3)cc2c1`, the IC50 in data set [1] was 8 nM; in data set [2] it was 1 nM. Besides, affinity in [3] was put at a Ki of 4 nM. For the same compound, in data set [4], the remaining at 2 h, 20 µM turned out to be 39%. Also, the bioavailability in data set [5] amounted to 67%. In data set [6], the CL is 1.6 mL/min/kg. The half-life in [7] is 180 min. For the same compound, the Cmax in data set [8] was 113 µM.
